MT stabilize HCS: microtubule stabilizers in HeLa cells. 0.83% of 200,000 active. % tubulin-high responders, % at 10 µM. HeLa tubulin immunostaining HCS, 24 h; share of cells brighter than vehicle mean+2SD;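 active = plate Z-score above 3 for both tubulin-high and condensed-nucleus cell shares, with cell loss under 80%, at 10 µM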;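 also: anti alpha tubulin signal scored within the nucleus-defined area of each cell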
Autophagy HCS: alters autophagy in cells; calls only at 10 µM (by protocol); AID 463193; 0.98% of 190,000 active; MEF GFP-LC3 puncta imaging; test concentration mostly 10 µM;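 active = percentage of spot-positive cells more than 3 SD above its plate mean, without a fluorescence outlier flag or 80% toxicity; inconclusive = no clear call, values can overlap the other calls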;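 also: spot-positive cell cutoff set from DMSO-treated cells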
Wee1 degr inh: human Wee1 degradation inhibition, primary screen. P30291. HeLa Luc-Wee1K328M stability, luciferase luminescence; 100% = proteasome inhibitor MG132 effect. reporter increase, % at 5 µM. 1.2% of 220,000 active. AID 1321;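 active = activation above the mean of all tested compounds plus 3 SD, set per screening run, cut at about 8.8% in these data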;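 also: cells exposed to compound for 20 h before luminescence read; 0% = DMSO alone and 100% = MG132 at 30 µM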
Target sequence (P30291 whole entry K328M): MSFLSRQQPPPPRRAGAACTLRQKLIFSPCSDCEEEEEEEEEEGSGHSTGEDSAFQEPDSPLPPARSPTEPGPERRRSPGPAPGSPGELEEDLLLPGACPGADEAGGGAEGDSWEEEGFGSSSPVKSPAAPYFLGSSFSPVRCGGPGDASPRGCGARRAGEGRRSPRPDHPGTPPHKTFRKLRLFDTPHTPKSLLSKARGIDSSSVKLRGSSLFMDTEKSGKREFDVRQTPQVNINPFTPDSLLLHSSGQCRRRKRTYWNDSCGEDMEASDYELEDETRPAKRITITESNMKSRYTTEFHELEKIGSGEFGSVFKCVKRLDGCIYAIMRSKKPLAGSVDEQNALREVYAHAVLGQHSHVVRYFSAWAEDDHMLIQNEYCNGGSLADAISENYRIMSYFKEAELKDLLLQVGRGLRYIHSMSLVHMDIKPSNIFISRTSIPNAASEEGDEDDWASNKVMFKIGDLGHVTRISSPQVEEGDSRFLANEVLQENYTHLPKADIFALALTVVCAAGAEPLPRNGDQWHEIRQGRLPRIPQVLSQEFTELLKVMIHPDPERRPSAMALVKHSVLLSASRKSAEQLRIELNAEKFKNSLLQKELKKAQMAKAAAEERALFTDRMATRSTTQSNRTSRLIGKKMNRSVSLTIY
Insulin prom up: MIN6 insulin promoter up-regulation | 0.3% of 190,000 active | AID 1625 | z-score at 5 µM | MIN6 insulin promoter-GFP reporter, high-content imaging; active compounds read high;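 active = z-score above 3 at 5 µM with at least 500 cells counted in the well; inconclusive = wells under 500 cells, flagged as cytotoxic or low count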
b-catenin transl: beta-catenin nuclear translocation modulation; HeLa beta-catenin nuclear translocation, immunofluorescence imaging; nuclear translocation activity, % at 5 µM; 0.3% of 190,000 active; AID 1665;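 active = nuclear translocation activity above 50% at 5 µM, with a well cell count of 50 or more; inconclusive = wells under 50 cells across six images, flagged as toxic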;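 also: per-cell ratio of nuclear to cytoplasmic median beta-catenin stain intensity; plate controls were DMSO negative control for no effect and GSK-3 inhibitor IX positive control for full effect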
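System: HeLa cells, endogenous beta-catenin; compound dosing: 5 µM primary single dose, 0.1% DMSO, 0.02–20 µM confirmation series; incubation: 24 h compound exposure at 37°C, 5% CO2; signal: beta-catenin immunofluorescence imaging with DAPI; evaluation: % activation, nuclear-to-cytoplasmic median beta-catenin signal ratio per cell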
* = called active by the depositor; i = inactive; ? = inconclusive; nt = no result given; + = active, no number. An excerpt weighted towards active compounds, which were near 2.9% of everything screened.

SMILES | MT stabilize HCS | Autophagy HCS | Wee1 degr inh | Insulin prom up | b-catenin transl
N#CCCn1cc(/C=N/NC(N)=S)c(-c2ccc(-c3ccccc3)cc2)n1 | 5 | i | 4 | -0.34 | 0
CCOc1cccc2cc(-c3nnc(NCc4ccc5c(c4)OCO5)s3)c(=O)oc12 | 12 | + | 1 | 0.6 | 2
COc1ccc(C(=O)/C=C/Nc2ccc(S(=O)(=O)Nc3nc(C)cc(C)n3)cc2)cc1OC | 2 | i | -1 | -0.25 | nt
CCOCCCNC(=O)c1cc2sc(Cl)cc2n1CC | 14* | + | 3 | 1.2 | nt
COC(=O)c1cccc(-c2ccc(C(c3c(C)[nH][nH]c3=O)c3c(C)[nH][nH]c3=O)o2)c1 | 2 | i | 2 | -0.13 | -1
Cc1cccc(CSc2cn(CC(=O)N3CCOCC3)c3ccccc23)c1 | 4 | i | 2 | 0.47 | -2
CCCCN(C)CCNC(=O)c1nn(-c2ccc(OC)cc2)c(=O)c2c1c1ccccc1n2C | 1 | + | 1 | nt | 0
Cc1cccc(C)c1OCCNC(=O)OCc1ccccc1 | 7 | i | 1 | -0.21 | 1
Cc1cccc(C(=O)N=c2c(C#N)cc3c(=O)n4cccc(C)c4nc3n2Cc2ccco2)c1 | 2 | + | 2 | 0.36 | nt
CCCCCCCCCCC[C@@H](C[C@@H]1OC(=O)[C@H]1CCCCCC)OC(=O)[C@H](CC(C)C)NC=O | nt | nt | 7 | 0.01 | -1
Cc1cccc(C)c1NC(=O)CSc1nc(-c2ccco2)cc(C(F)(F)F)n1 | 41* | i | 0 | nt | 4
COCCCNC(=O)/C(C#N)=C1\N=C(NC(=O)c2cccs2)c2ccccc21 | nt | nt | -1 | 0.11 | -4
O=C(C1=C[C@H](c2coc3ccccc3c2=O)C[C@H](OCc2ccc(CO)cc2)O1)N1CCN(Cc2ccc3c(c2)OCO3)CC1 | 6 | i | 4 | -0.25 | 0
CCSc1ncc(/C=N/Nc2ccccc2)n1C | 1 | i | 0 | 0.03 | -1
O=C(CSc1nc2ccccc2c(=O)n1CCCN1CCOCC1)N1CCN(c2ccccc2)CC1 | 4 | + | -4 | -0.37 | -1
O=C1/C(=C/c2cccc([N+](=O)[O-])c2)CCc2ccccc21 | 3 | i | -2 | -0.08 | -1
O=C(CN1CCN(Cc2ccccc2)CC1)Nc1cccc(S(=O)(=O)N2CCCCCC2)c1 | 2 | i | 1 | -0.62 | -1
Cc1ccc(Oc2nccc(-c3ccc(Cl)cc3)n2)cc1 | 1 | i | 4 | 0.1 | 2
Cc1ccc(S(=O)(=O)c2nnn(-c3cccc(F)c3)c2N)cc1 | 4 | i | 0 | -0.64 | -2
O=[N+]([O-])c1ccc(Oc2cccc(F)c2)c2ccncc12 | 1 | + | 2 | -0.22 | 7
CC(=O)c1ccc(C(C)(C)c2ccc(C(C)=O)s2)s1 | 3 | i | 9.3* | nt | nt
Cc1cccc(NC(=O)CSc2nnc(-c3n[nH]c4ccccc34)o2)c1 | 2 | i | 2 | 0.21 | -1
CC(=O)N1CCOCCOCCN(C(C)=O)CCOCC1 | 3 | i | 11* | nt | 0
Cc1ccc(CNC(=O)C(C)C2Sc3ccccc3NC2=O)cc1 (stereo not given) | nt | nt | -2 | 0.25 | 0
CCN(CC)CCCN(C(=O)Cn1nnc(-c2ccc(OC)c(OC)c2)n1)C(C(=O)NC(C)(C)C)c1ccc(F)cc1 (stereo not given) | 2 | i | 2 | nt | 1
SMILES | MT stabilize HCS | Autophagy HCS | Wee1 degr inh | Insulin prom up | b-catenin transl
Cn1c(=O)c2c(nc(Sc3ncnn3CC(=O)NC(C)(C)C)n2C)n(C)c1=O | 5 | i | 10* | -0.22 | 0
CCn1c2ccccc2c2cc(CN3CCN(Cc4cc(OC)ccc4O)CC3)ccc21 | 2 | + | 3 | 0.41 | -2
Cc1ccccc1NC(=O)C1CCN(C2=NS(=O)(=O)c3ccccc32)CC1 | 1 | i | 10* | nt | 4
Cc1ccc(NC(=O)C2CCN(S(=O)(=O)c3c(C)n[nH]c3C)CC2)nc1 | 3 | i | 10* | -0.12 | -2
CCc1nc2ccccc2c2nc3ccccc3n12 | 2 | i | 2 | -0.84 | nt
CCCCOC(=O)Nc1ccc(N2CCCCC2)cc1 | 2 | i | 9.1* | 0.63 | -2
O=C(CN1CCCc2ccccc21)NC(=O)NC1CCCCC1 | 2 | i | 9.2* | 0.26 | -2
COc1ccc(CNC(=O)COC(=O)C2CCC(C(C)(C)C)CC2)cc1 (stereo not given) | 2 | i | 5 | 0.02 | 0
Cc1cc(Nc2ccc(Cl)cc2)n(-c2ccccc2)n1 | 1 | i | 0 | 0.69 | -2
Cc1ccsc1/C=N/NC(=O)c1ccc(Cn2cc(Br)cn2)o1 | 4 | + | 3 | -0.08 | nt
CN1CCN(CCCNC(=O)c2cc3c(-c4ccc(Cl)cc4)nn(C)c3s2)CC1 | 4 | + | 0 | -1.3 | nt
Cn1c(=O)c2c(ncn2CC(=O)NC(C)(C)C)n(C)c1=O | 3 | i | 0 | 0.14 | -4
CCOCCCNC(=O)c1ccc(OC)cc1 | 2 | i | 2 | -0.63 | -1
Cc1ccccc1OCc1n[nH]c(=S)n1Cc1ccccc1 | 3 | + | 2 | -0.04 | 0
O=C(CSc1ncnc2sc3c(c12)CCCC3)c1ccco1 | 2 | i | -2 | -0.83 | -2
COc1cc(-c2onc3ccc(Br)cc23)cc(OC)c1OC | 7.7* | i | 0 | 0.18 | 33
c1ccn2cc(-c3ccc4c(c3)OCCO4)nc2c1 | 3 | i | 3 | 0.52 | 0
Cc1ccc(S(=O)(=O)NN2C(=O)c3ccccc3NC2(C)C)cc1 | 3 | i | -2 | 1.3 | -5
CCOc1ccc(C2CC(c3c(O)c4ccccc4oc3=O)=NN2c2ccccc2)cc1OC (stereo not given) | 2 | + | 0 | nt | 2
C=CCNC(=O)C1CC1(c1ccccc1)c1ccccc1 (stereo not given) | 2 | i | -3 | 0.27 | 0
O=C1CC(=C2c3ccccc3-c3ccccc32)C(=O)N1CCN1CCN(c2cccc(Cl)c2)CC1 | 2 | i | 1 | nt | nt
Cc1ccc(NC(=O)CCl)c(C)c1 | 9 | i | 1 | 3.5* | 0
CN1CC=C2C(C#N)=C(N)C(C#N)(C#N)C(c3ccsc3)C2C1 (stereo not given) | 6 | i | -1 | nt | 0
CCC(=O)N(Cc1ccco1)C1CC(=O)N(c2ccccc2)C1=O (stereo not given) | 4 | i | -2 | 0.39 | -2
COC(=O)c1ccccc1NC(=O)c1cc(-c2cccs2)on1 | 7 | + | 1 | -0.31 | 1
CCOC(=O)c1cc(C#N)c(N2CCOCC2)nc1-c1ccccc1 | 4 | i | 1 | -0.65 | -8
Cc1ccc(C)c(C(=O)COC(=O)c2cccc(N3C(=O)c4c(C)nc5ccccc5c4C3=O)c2)c1 | 2 | i | 9.0* | 0.04 | 0
OCCC1CN(Cc2cnc(-c3cccc4ccccc34)nc2)CCN1C1CCCCC1 (stereo not given) | 2 | + | -3 | nt | -3
CCCCOc1ccc2ccccc2c1C=O | 3 | + | 1 | 1.1 | 1
COc1ccccc1N1CCN(C(=S)Nc2cccc(C)c2)CC1 | 8.7* | i | -1 | nt | 6

Source: PubChem
